We go through 27 molecules from ChEMBL document CHEMBL4177766, “Targeting a Subpocket in Trypanosoma brucei Phosphodiesterase B1 (TbrPDEB1) Enables the Structure-Based Discovery of Selective Inhibitors with Trypanocidal Activity” (J Med Chem, 2018).

The target in series [1] is T1, Class 1 phosphodiesterase PDEB1 (Trypanosoma brucei) (UniProt Q8WQX9).
T1 sequence (whole entry): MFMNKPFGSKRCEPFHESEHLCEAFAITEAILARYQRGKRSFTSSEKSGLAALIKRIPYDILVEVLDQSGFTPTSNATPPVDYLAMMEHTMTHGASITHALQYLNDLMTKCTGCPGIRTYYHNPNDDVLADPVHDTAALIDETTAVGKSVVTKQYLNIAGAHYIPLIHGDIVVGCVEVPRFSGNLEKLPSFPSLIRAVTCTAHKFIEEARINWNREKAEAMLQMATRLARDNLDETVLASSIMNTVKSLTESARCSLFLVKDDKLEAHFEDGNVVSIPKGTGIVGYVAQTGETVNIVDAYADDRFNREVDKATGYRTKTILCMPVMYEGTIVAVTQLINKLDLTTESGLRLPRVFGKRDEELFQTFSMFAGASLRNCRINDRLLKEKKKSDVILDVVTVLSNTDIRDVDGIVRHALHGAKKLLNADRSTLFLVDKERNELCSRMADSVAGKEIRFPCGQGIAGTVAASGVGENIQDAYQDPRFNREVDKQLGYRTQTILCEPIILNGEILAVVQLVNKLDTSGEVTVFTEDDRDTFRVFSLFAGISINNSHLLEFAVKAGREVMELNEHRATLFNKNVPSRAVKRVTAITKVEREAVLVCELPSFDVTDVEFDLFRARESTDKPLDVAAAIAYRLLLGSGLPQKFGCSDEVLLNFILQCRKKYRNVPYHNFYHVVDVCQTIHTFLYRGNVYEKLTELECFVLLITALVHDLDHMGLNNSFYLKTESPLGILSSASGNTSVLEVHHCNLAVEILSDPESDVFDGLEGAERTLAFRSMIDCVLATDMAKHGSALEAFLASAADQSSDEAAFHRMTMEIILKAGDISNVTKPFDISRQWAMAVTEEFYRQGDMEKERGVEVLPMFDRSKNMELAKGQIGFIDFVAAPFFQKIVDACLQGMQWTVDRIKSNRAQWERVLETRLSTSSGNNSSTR
Briefly: Inhibition of PDEB1 in bloodstream form of Trypanosoma brucei Lister 427 assessed as increase in intracellular cAMP levels at 0.3 uM after 5 hrs by ELISA. In kind it is cell-based. In outline: (§1)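 Log-phase bloodstream forms in HMI-9/FBS at 2 × 10^6 cells/mL, 6 mL subcultures; test drug 0.1–10 μM, reference inhibitor 0.3 μM, pentamidine 0.025 μM or no drug; 5 h at 37 °C, 5% CO2. 5 × 10^6 cells pelleted, lysed 20 min on ice in 0.1 M HCl, supernatant frozen for cAMP. Duplicates; mean of four determinations ± SEM; Student's t-test.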
On the technique in general: Cyclic AMP is a second messenger, typically raised through Gs and lowered through Gi signalling.

In series [2] the target is 3',5'-cyclic-AMP phosphodiesterase 4B (Homo sapiens, UniProt Q07343). Briefly: Inhibition of full length recombinant human PDE4B1 expressed in Sf21 insect cells using cAMP as substrate by scintillation proximity assay.
The target in series [3] is T2, Class 1 phosphodiesterase PDEB1 (Trypanosoma brucei, UniProt Q8WQX9).
T2 sequence (Q8WQX9 whole entry): T1 sequence (whole entry)
Briefly: Inhibition of full length Trypanosoma brucei PDEB1 expressed in Sf21 insect cells using cAMP as substrate by scintillation proximity assay. In outline: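 Enzyme amount set so that under 20% of substrate was consumed. Ki reported as mean ± SD of at least two independent experiments.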

Series [4] concerns the target T1, Class 1 phosphodiesterase PDEB1 (Trypanosoma brucei). Briefly: Inhibition of PDEB1 in bloodstream form of Trypanosoma brucei Lister 427 assessed as increase in intracellular cAMP levels at 0.025 uM after 5 hrs by ELISA. In kind it is cell-based. In outline:
as §1

A short description of series [5]: Selectivity ratio of Ki for full length recombinant human PDE4B1 to Ki for full length Trypanosoma brucei PDEB1.
For series [6], the system named is Trypanosoma brucei. Briefly: Antitrypanosomal activity against trypomastigote form of Trypanosoma brucei Squib 427 assessed as parasite growth inhibition after 72 hrs by resazurin assay. In kind it is functional, organism-based. Conditions: Squib 427, 72 h. In outline:
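Suramin-sensitive Squib-427 bloodstream trypomastigotes grown in HMI-9 + 10% FCS at 37 °C, 5% CO2. About 1.5 × 10^4 parasites per well exposed to five concentrations (64, 16, 4, 1, 0.25 μM), DMSO ≤0.5% final. After 72 h, resazurin added and absorbance read at 540 nm 4 h later, expressed as % of blank controls. Suramin reference; IC50 from triplicate experiments, mean ± SD.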
On the technique in general: Alamar Blue is a resazurin reagent that responds to reducing activity.

A further series has as its system MRC5. Briefly: Cytotoxicity against human MRC5 cells assessed as decrease in cell viability after 72 hrs by resazurin assay. In kind it is cell-based. The settings on record: mrc5, 72 h.
In series [7] the test system is Trypanosoma brucei. Briefly: Antitrypanosomal activity against bloodstream form of Trypanosoma brucei Lister 427 assessed as defect in cytokinesis at 10 uM after 6 hrs by DAPI staining-based fluorescence microscopic method. In kind it is functional, organism-based. In outline:
(§2)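 Bloodstream-form trypanosomes seeded at 2 × 10^5 cells/mL with 10 μM drug; samples taken at 0, 6, 12 and 24 h, pelleted at 4 °C, washed in PBS pH 7.4, air-dried on slides, fixed 15 min in 4% formaldehyde/PBS, mounted with DAPI. Nuclei, kinetoplasts, cell division and morphology were scored by brightfield and fluorescence microscopy.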

The test system of series [8] is Trypanosoma brucei. Briefly: Antitrypanosomal activity against bloodstream form of Trypanosoma brucei Lister 427 assessed as appearance of misshapen cells at 10 uM after 24 hrs by DAPI staining-based fluorescence microscopic method. In kind it is functional, organism-based. In outline: as §2
In series [9] the target is T1, Class 1 phosphodiesterase PDEB1 (Trypanosoma brucei). Briefly: Inhibition of PDEB1 in bloodstream form of Trypanosoma brucei Lister 427 assessed as increase in intracellular cAMP levels after 5 hrs by ELISA. In kind it is cell-based. In short, it runs like this: as §1
Series [10] has as its system Trypanosoma brucei. Briefly: Antitrypanosomal activity against bloodstream form of Trypanosoma brucei Lister 427 assessed as appearance of rounded cells with multiple flagella at 10 uM after 12 hrs by DAPI staining-based fluorescence microscopic method. In kind it is functional, organism-based. In outline:
as §2

The source made the active and inactive calls. The rule behind the calls is not given here.

Chain of 3',5'-cyclic-AMP phosphodiesterase 4B (Q07343 whole entry): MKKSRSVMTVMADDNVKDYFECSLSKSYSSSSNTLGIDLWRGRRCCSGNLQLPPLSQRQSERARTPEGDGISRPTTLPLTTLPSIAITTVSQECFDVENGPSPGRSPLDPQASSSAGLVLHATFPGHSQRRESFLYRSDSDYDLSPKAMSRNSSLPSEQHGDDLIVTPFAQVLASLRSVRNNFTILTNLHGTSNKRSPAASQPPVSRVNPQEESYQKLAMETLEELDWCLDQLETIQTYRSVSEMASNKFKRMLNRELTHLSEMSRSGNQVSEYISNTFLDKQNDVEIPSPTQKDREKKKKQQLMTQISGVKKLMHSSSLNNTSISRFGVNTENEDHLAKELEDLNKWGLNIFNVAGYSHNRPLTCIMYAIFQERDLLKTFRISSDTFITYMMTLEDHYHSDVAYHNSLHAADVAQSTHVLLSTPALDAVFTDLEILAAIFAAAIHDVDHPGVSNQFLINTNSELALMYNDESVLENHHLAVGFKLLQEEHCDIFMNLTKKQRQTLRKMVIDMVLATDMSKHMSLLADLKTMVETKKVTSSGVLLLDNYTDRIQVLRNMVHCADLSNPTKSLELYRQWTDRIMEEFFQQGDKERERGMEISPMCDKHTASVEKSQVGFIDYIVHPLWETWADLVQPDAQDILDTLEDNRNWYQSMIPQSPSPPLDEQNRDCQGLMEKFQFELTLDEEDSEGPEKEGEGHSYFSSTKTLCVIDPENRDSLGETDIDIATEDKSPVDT

Take `COc1ccc(C2=NN(C3CCCCCC3)C(=O)[C@@H]3CC=CC[C@H]23)cc1OCCCCOc1ccc(-c2nnn[nH]2)cc1`: the inhibition entry in series [1] is “Active”. The Ki (as a rule, a measure of affinity in units of concentration, obtained from inhibition or displacement) in series [2] was 0.000631 µM.

On to `COc1ccc(C2=NN(C3CCCCCC3)C(=O)[C@H]3CC=CC[C@@H]23)cc1-c1ccc(C(=O)NCC(N)=O)cc1`, for which the values for the Ki in [3] and in [2] were 3.98 µM and 50.1 µM, respectively.

Consider `N=C(N)c1ccc(OCCCCCOc2ccc(C(=N)N)cc2)cc1`, for which, in [4], the inhibition result is “inactive”.

`COc1ccc(C2=NN(C(C)C)C(=O)[C@@H]3CC=CC[C@H]23)cc1-c1ccc(C(=O)N2CCC[C@@H]2C(N)=O)cc1` (racemic): the Ratio Ki in series [5] was found to be 18.

As to `COc1ccc(C2=NN(C(C)C)C(=O)[C@@H]3CC=CC[C@H]23)cc1-c1ccc(C(=O)N2CC[C@@H](O)C2)cc1` (racemic), the Ratio Ki in series [5] is 15.

For `COc1ccc(C2=NN(C3CCCCCC3)C(=O)[C@@H]3CC=CC[C@H]23)cc1-c1ccc(C(=O)N2CCC[C@@H]2C(N)=O)cc1` (racemic), the Ratio Ki in series [5] amounted to 13.

As to `COc1ccc(C2=NN(C3CCCCCC3)C(=O)[C@@H]3CC=CC[C@H]23)cc1-c1ccc(C(=O)N2CC[C@@H](O)C2)cc1` (racemic), the Ratio Ki in series [5] turned out to be 9.

Turning to `COc1ccc(C2=NN(C3CCCCCC3)C(=O)[C@@H]3CC=CC[C@H]23)cc1-c1ccc(C#N)cc1` (relative stereo), the results for the inhibitory constant (Ki) in [3] and in [2] were 0.501 µM and 0.0316 µM, respectively. In series [5], the Ratio Ki was 0.1.

For `COc1ccc(C2=NN(C3CCCCCC3)C(=O)[C@@H]3CC=CC[C@H]23)cc1-c1ccc(C(N)=O)cc1` (relative stereo), the inhibition constant (Ki) in [3] and in series [2] was 0.158 µM in each case. Moreover, the Ratio Ki in series [5] amounted to 1.

As for `COc1ccc(C2=NN(C3CCCCCC3)C(=O)[C@@H]3CC=CC[C@H]23)cc1-c1cccc(C(=O)O)c1` (relative stereo), the Ki in series [3] was 7.94 µM; in [2] it was 12.6 µM. In series [5], the Ratio Ki was determined as 2.

For the molecule `COc1ccc(C2=NN(C3CCCCCC3)C(=O)[C@@H]3CC=CC[C@H]23)cc1-c1ccc(C(=O)NCC(=O)NCCO)cc1` (relative stereo), the Ki in series [3] is 0.398 µM; in series [2], 3.16 µM. Moreover, the Ratio Ki in [5] was found to be 7.

`COc1ccc(C2=NN(C(C)C)C(=O)[C@@H]3CC=CC[C@H]23)cc1-c1ccc(C(=O)NCC(N)=O)cc1` (relative stereo): the IC50 in the series with Trypanosoma brucei [6] (read-out: IC50) amounted to 6.7 µM. The Ki in series [3] was 0.1 µM; in series [2], 2 µM. In the series on MRC5, the CC50 (commonly the concentration giving 50% cytotoxicity) stood at 35 µM.

`COc1ccc(C2=NN(C3CCCCCC3)C(=O)[C@@H]3CC=CC[C@H]23)cc1-c1ccc(C(=O)O)cc1` (relative stereo): the results for the Ki in series [3] and in series [2] were 1.58 µM and 7.94 µM, respectively. In addition, the Ratio Ki in series [5] was found to be 5.

With `COc1ccc(C2=NN(C3CCCCCC3)C(=O)[C@@H]3CC=CC[C@H]23)cc1-c1ccc(C(=O)N(C)CC(N)=O)cc1` (relative stereo), the Ki in series [3] was 0.398 µM; in [2], 2.51 µM. Also, in series [5], the Ratio Ki turned out to be 7.

`COc1ccc(C2=NN(C3CCCCCC3)C(=O)[C@@H]3CC=CC[C@H]23)cc1-c1ccc(C(=O)NCCC(N)=O)cc1` (relative stereo): the Ki is 0.501 µM in series [3] and 1 µM in series [2]. For the same molecule, in series [5], the Ratio Ki was determined as 2.

`COCCNC(=O)CNC(=O)c1ccc(-c2cc(C3=NN(C4CCCCCC4)C(=O)[C@@H]4CC=CC[C@H]34)ccc2OC)cc1` (relative stereo): the Ki in series [3] is 0.501 µM; in series [2] it was 3.98 µM. Besides, the Ratio Ki in series [5] worked out at 8.

As to `COc1ccc(C2=NN(C3CCCCCC3)C(=O)[C@@H]3CC=CC[C@H]23)cc1-c1ccc(C(=O)NCC(N)=O)cc1` (relative stereo), the outcome in the series on Trypanosoma brucei [7], in the series with Trypanosoma brucei [8] and in the series with Trypanosoma brucei [10] was Active. Besides, the IC50 with Trypanosoma brucei [6] (read-out: IC50) turned out to be 5.5 µM. The inhibition result in series [9] was “Dose-dependent effect”. In the series on MRC5, the CC50 was 36 µM.

On to `COc1ccc(C2=NN(C3CCCCCC3)C(=O)[C@@H]3CC=CC[C@H]23)cc1-c1ccc(C(=O)NCC(=O)NC(C)C)cc1` (relative stereo), for which the Ki was 2 µM in [3] and 6.31 µM in series [2]. Also, the Ratio Ki in [5] was 4.

`COc1ccc(C2=NN(C3CCCCCC3)C(=O)[C@@H]3CC=CC[C@H]23)cc1-c1ccc(C(=O)NCCNC(C)=O)cc1` (relative stereo): the values for the inhibitory constant (Ki) in series [3] and in [2] were 0.794 µM and 3.98 µM, respectively. For the same molecule, the Ratio Ki in series [5] worked out at 5.

Take `COCCNC(=O)c1ccc(-c2cc(C3=NN(C4CCCCCC4)C(=O)[C@@H]4CC=CC[C@H]34)ccc2OC)cc1` (relative stereo): the results for the Ki in series [3] and in series [2] were 0.316 µM and 2 µM, respectively. The Ratio Ki in series [5] is 7.

As for `CNC(=O)CNC(=O)c1ccc(-c2cc(C3=NN(C4CCCCCC4)C(=O)[C@@H]4CC=CC[C@H]34)ccc2OC)cc1` (relative stereo), the results for the Ki in [3] and in series [2] were 0.398 µM and 2.51 µM, respectively. In series [5], the Ratio Ki came to 6.

On to `COc1ccc(C2=NN(C3CCCCCC3)C(=O)[C@@H]3CC=CC[C@H]23)cc1-c1ccc(C(=O)NCC(=O)N(C)C)cc1` (relative stereo), for which the values for the Ki in series [3] and in [2] were 0.794 µM and 3.16 µM, respectively. The Ratio Ki in series [5] is 4.

`COc1ccc(C2=NN(C3CCCCCC3)C(=O)[C@@H]3CC=CC[C@H]23)cc1-c1ccc(C(=O)N2CC(=O)N(C)C2)cc1` (relative stereo): the Ratio Ki in [5] was 1.4.

Take `COc1ccc(C2=NN(C3CCCCCC3)C(=O)[C@@H]3CC=CC[C@H]23)cc1-c1ccc(C(=O)N2CCC(=O)C2)cc1` (relative stereo): the Ratio Ki in series [5] was 3.

For the molecule `COc1ccc(C2=NN(C3CCCCCC3)C(=O)[C@@H]3CC=CC[C@H]23)cc1-c1ccc(C(=O)N2CNC(=O)C2)cc1` (relative stereo), in [5], the Ratio Ki was 1.

For the molecule `O=C(Nc1c(Cl)cncc1Cl)c1ccc(OC(F)F)c(OCC2CC2)c1` [ROFLUMILAST], the Ki in series [3] was 3.16 µM.

In the case of `Cc1ccc(C(=O)Nc2ccc(S(=O)(=O)O)c3cc(S(=O)(=O)O)cc(S(=O)(=O)O)c23)cc1NC(=O)c1cccc(NC(=O)Nc2cccc(C(=O)Nc3cc(C(=O)Nc4ccc(S(=O)(=O)O)c5cc(S(=O)(=O)O)cc(S(=O)(=O)O)c45)ccc3C)c2)c1` [SURAMIN], the IC50 with Trypanosoma brucei [6] (read-out: pIC50 (converted)) is 0.0398 µM.
